Bioassay records: PubChem BioAssay, several laboratories
SR-BI DiI inh: blocks mouse SR-BI lipid uptake from DiI-HDL; Q61009; inhibition, % at 12.5 µM; ldlA[mSR-BI] CHO cells, DiI-HDL uptake fluorescence, 3 h; AID 488896; actives 0.96% (n = 320,000);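 active = mean replicate inhibition of at least 70% and a set share of replicates each scoring 70 or more; inconclusive = meets just one of the two criteria; inactive = fails both criteria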;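 note: 0% = median of neutral control wells and 100% = median of positive control wells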
Target sequence (Q61009 whole entry, looked up): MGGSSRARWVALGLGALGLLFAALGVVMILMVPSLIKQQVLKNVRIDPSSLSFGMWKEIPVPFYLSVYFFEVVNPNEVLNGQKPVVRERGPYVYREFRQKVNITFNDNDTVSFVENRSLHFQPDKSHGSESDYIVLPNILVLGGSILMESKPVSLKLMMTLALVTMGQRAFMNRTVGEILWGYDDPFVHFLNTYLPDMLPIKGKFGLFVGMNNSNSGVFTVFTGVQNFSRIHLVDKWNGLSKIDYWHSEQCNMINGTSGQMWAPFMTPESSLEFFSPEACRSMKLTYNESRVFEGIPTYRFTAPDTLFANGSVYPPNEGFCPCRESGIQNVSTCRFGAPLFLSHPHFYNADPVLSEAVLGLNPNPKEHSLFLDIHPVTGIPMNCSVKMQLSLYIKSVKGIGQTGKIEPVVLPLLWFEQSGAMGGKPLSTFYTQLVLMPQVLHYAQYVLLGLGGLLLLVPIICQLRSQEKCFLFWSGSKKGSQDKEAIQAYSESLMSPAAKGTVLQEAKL
sPLA2-III inh: Inhibits HGIII-sPLA2 liposome hydrolysis, primary screen; QFRET BODIPY PC-A2 liposome hydrolysis, fluorescence; inhibition, % at 12.2 µM; actives 0.56% (n = 370,000); AID 743126;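 active = inhibition above mean plus 3 SD of compounds lying within the high and low control bounds, cut at about 19% in these data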;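 note: 0% = median of test compound wells and 100% = no enzyme DMSO wells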
XiGFP reactiv: reactivates the inactive X chromosome in mouse fibroblasts. actives 0.055% (n = 360,000). activation, % at 7.58 µM. AID 743238. XiGFP mouse fibroblasts, % GFP-positive cells imaging, 3 d; cells co-treated with 5-aza-dC sensitizer; scaled so ellipticine positive control = 100%;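 active = mean normalized replicate activation at least 10% and every replicate at or above 10%; inconclusive = only one of the two criteria met; inactive = mean below 10% and not all replicates reach 10%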;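 note: 0% = median of on-plate neutral control wells and 100% = ellipticine 6 µM median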
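assay system = SV40-immortalized XiGFP fibroblast cells, line 68-5-11 | buffer or medium = DMEM plus 5-aza-dC sensitizer | doses = single-point pinned compound dosing | times = 3-day compound exposure, then 15 min fixation at room temperature | benchmarks = positive control ellipticine, 6 µM final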
SR-BI DiI-HDL act: activators of SR-BI mediated HDL lipid uptake; CHO ldlA[mSR-BI] cells, DiI-HDL uptake fluorescence, 3 h; 100 = double the neutral-control signal; activation, % at 12.5 µM; actives 0.096% (n = 320,000);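 active = mean replicate activation of at least 60% and every replicate at or above 60%; inconclusive = mean or all-replicate condition met, but not both; inactive = mean below 60% and not all replicates reaching 60%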;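 note: 0% = median plate neutral-control signal and 100% = twice that signal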
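Test system: SR-BI-overexpressing, LDLR-lacking CHO cells; Medium: Ham's F12 with 0.5% BSA, HEPES 25 mM, pH 7.4; Schedule: 3 h, 37 °C; Technique: bottom-read fluorescence, 550/595 nm.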
NSD2 HMT inh: blocks human histone methyltransferase NSD2; O96028; NSD2 peptide methylation, AlphaScreen, 120 min; inhibition, % at 12.5 µM; actives 0.54% (n = 310,000); AID 743445; in the data active = inhibition above about 50%
ARNT TACC3 PPI: ARNT/TACC3 interaction disruption. Q9Y6A5. AID 623870. inhibition, % at 9.99 µM. AlphaScreen His-ARNT PAS-B/GST-TACC3 binding, luminescence; TACC3 fragment carries E629A point mutation. actives 0.66% (n = 390,000);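 active = mean inhibition of replicates at least 50% and at least half of replicates each reaching 50%; inconclusive = half or more replicates reach 50% but mean below 50%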;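 note: 0% = complete ARNT plus TACC3 wells and 100% = ARNT alone without TACC3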
Starred values were filed as active, the others as inactive; ? = inconclusive; / = no result shown. An excerpt weighted towards active compounds, which were near 2% of everything screened.

SMILES	SR-BI DiI inh	sPLA2-III inh	XiGFP reactiv	SR-BI DiI-HDL act	NSD2 HMT inh	ARNT TACC3 PPI
CN(c1cccc(NC(=O)c2ccc(Cl)c(S(=O)(=O)Nc3ccccc3)c2)c1)S(C)(=O)=O	52	-11	/	-52	-3	0
O=C(N/N=C/c1cc([N+](=O)[O-])ccc1O)C1CC1	25	5	0	-25	0	54*
O=C(Nc1ccccc1)N1CCCCN2[C@H](CO)[C@H](c3ccc(C#Cc4ccccn4)cc3)[C@H]2C1	/	/	0	/	/	11*
Cc1ccccc1N=Nc1ccc(O)c2ncccc12	11	1	2	-11	-1	-5
CCCNC(=O)N(C)C[C@H]1Oc2ncc(-c3ccccc3F)cc2C(=O)N([C@@H](C)CO)C[C@@H]1C	/	/	1	/	/	-14
COc1cc(/C=C2\NC(=S)N(C)C2=O)ccc1OCc1ccccc1F	77*	18	0	-77	-2	-2
Cc1ccc(-c2cn(C[C@H]3CC[C@@H]([C@@H]4CC[C@H](Cn5cc(-c6ccc(C)cc6)nn5)O4)O3)nn2)cc1	20	3	0	-20	/	-11
CCN(CC)c1ccc(/C=C2\CCC(/C=C(\C#N)C(=O)Nc3ccccc3F)=C2N2CCOCC2)cc1	10	-2	0	-10	/	/
COCCCN1CC(=O)N2C(c3cccc(OC)c3)c3[nH]c4ccccc4c3C[C@H]2C1=O (some centres undefined)	23	-8	0	-23	0	0
O=C(c1ccc(Cl)c(S(=O)(=O)N2CCc3ccccc32)c1)N1CCN(c2ccccc2O)CC1	47	-8	0	-47	1	2
S=C(NCc1ccccn1)NN=Cc1ccccn1	15	-5	0	-15	7	58*
O=C(NCc1ccncc1)NC1CCCCC1	-30	1	0	30	-3	33
COc1ccc(NC2=C(NCCO)C(=O)c3ccccc3C2=O)cc1	8	11	0	-8	/	60*
Cc1ccc(NC(=O)C2=CC(c3ccc(C)cc3)=NS(=O)(=O)N2C)cc1	2	-2	0	-2	/	5
O=C1Nc2ccc(Br)cc2C12NNc1ccccc1O2 (centres undefined)	90*	5	1	-90	/	-12
COc1ccccc1C(=O)COC(=O)c1cccc(-n2cnnn2)c1	16	-7	0	-16	0	-4
COc1ccc(C(=O)N=c2sc3c(C)ccc(OC)c3n2C)cc1OC	/	-3	0	/	-3	-5
CN(Cc1nc(-c2ccc(Cl)cc2)no1)C(=O)CCN1C(=O)[C@H]2CC=CC[C@H]2C1=O	14	-2	0	-14	-3	1
CC1=NOC(=O)/C1=C\c1ccc(-c2ccc(Cl)cc2Cl)o1	129*	6	/	-129	13	-6
O=C(OCC(=O)N1CCCc2ccccc21)c1ccc(F)c(S(=O)(=O)N2CCOCC2)c1	21	7	0	-21	0	1
C[C@@H]1CN([C@@H](C)CO)C(=O)c2cccc(NC(=O)C3CCOCC3)c2O[C@@H]1CN(C)Cc1ccc(C(=O)O)cc1	/	/	0	/	/	-5
Cc1ccccc1SCC(=O)NNC(=O)c1ccccc1O	79*	19	0	-79	24	33
O=C(c1ccc(Br)cc1)c1cc([N+](=O)[O-])ccc1N1CCCCC1	88*	5	/	-88	1	-13
COc1ccc2c3c(n(C)c2c1)[C@H](CO)N(C(=O)C1CC1)CC31CN(C)C1	/	/	1	/	/	/
CNc1nc(N/N=C/c2cc3c(cc2[N+](=O)[O-])OCO3)nc(Nc2ccccc2)n1	87*	5	1	-87	-3	-3
SMILES	SR-BI DiI inh	sPLA2-III inh	XiGFP reactiv	SR-BI DiI-HDL act	NSD2 HMT inh	ARNT TACC3 PPI
CN(C)c1ccc(C=NNC(=O)c2cccc3ccccc23)c(Cl)c1	75*	1	0	-75	-1	2
C[C@@]12C(=O)N(c3ccc(Br)cc3)C(=O)N1[C@@H]1c3ccccc3OC[C@@H]1[C@H]2c1ccccc1	18	-1	1	-18	/	0
Cc1cc(Nc2nc3ccccc3nc2Cl)n(-c2ccc([N+](=O)[O-])cc2)n1	79*	6	/	-79	-2	-1
NC1=NC(=Nc2ccccc2)c2ccccc21	-5	0	/	5	-2	-34
Cc1cccc(OCC(=O)NC(=S)NNC(=O)c2ccncc2)c1	14	1	0	-14	0	56*
COc1ccc(NC(=S)NC(=O)c2cccnc2)cc1	4	17	0	-4	-6	2
O=C(O)CCNc1ccc(NCCC(=O)O)c2c1C(=O)c1ccccc1C2=O	-13	13	0	13	56*	/
Cc1nnc(NC(=O)c2ccc(S(=O)(=O)N(C)Cc3ccccc3)cc2)o1	-14	/	/	14	/	46*
Oc1ccccc1/C=N/Nc1cccc2cccnc12	52	-3	/	-52	1	18
CC(=O)OCCNc1cc(Sc2nc3ccccc3[nH]2)c2nonc2c1[N+](=O)[O-]	-3	6	17*	3	1	17
O=C1CNC(=S)N1CCCn1ccnc1	/	-2	0	/	0	60*
CCn1nc(C)c(Br)c1-c1nc(CS(=O)(=O)c2ccsc2)no1	/	-20	0	/	0	/
CCCCC(=O)NC(c1ccc(OC)cc1)c1ccc2cccnc2c1O (centres undefined)	/	10	0	/	3	/
CC(=O)Nc1ccc(S(=O)(=O)N2CCC(=O)Nc3ccccc32)cc1	-9	1	0	9	-1	-19
COC(=O)C(NC(=O)c1ccc(F)cc1)(Nc1nc(C)cs1)C(F)(F)F (centres undefined)	14	4	/	-14	-2	9
CC(=NNc1nc2ccccc2o1)c1ncccn1	36	3	0	-36	33	62*
O=C(CNC(=O)c1ccc(OC(F)F)cc1)NCC1(N2CCOCC2)CCCCC1	-12	8	0	12	-4	3
Cc1ccc(Nc2cc(C)nn2-c2nc(C)cc(C)n2)cc1	12	11	/	-12	-1	-1
COc1ccccc1/C=C/C(=O)OCCCN(C)C	-27	-3	71*	27	4	/
COC(=O)c1cc(NC(=O)c2cc(-c3ccc(C(F)(F)F)cc3)oc2C(F)(F)F)ccc1N1CCOCC1	81*	-1	0	-81	-1	1
